The results in this text go back to ChEMBL document CHEMBL4680093 (J Med Chem, 2016).

The nature of data set [1]: Ratio of unbound drug level in mouse plasma at 10 mg/kg, po measured after 2 hrs post dose to IC50 for mouse 11beta-HSD1. The class given is ADME, organism-based. To be noted: in vivo.
For data set [2], the system named is Mus musculus. In words: Improvement in lipid profile in C57BL/6-Lep^ob (ob/ob) mouse assessed as total cholesterol level at 20 mg/kg, po dosed once daily for 25 days co-treated with 300 mg/kg. po QD for 25 days metformin (reference value: 286.6 +/- 6.3 mg/dl). To be noted: time 25 day.
Data set [3] concerns the target 11-beta-hydroxysteroid dehydrogenase 1 (Homo sapiens, UniProt P28845). As to the kind of experiment: Inhibition of human 11beta-HSD1 expressed in microsomes. More on the design: species or system Microsome. In short, it runs like this:
(§1)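 HEK293 cell lysates (microsomal fractions) overexpressing human or mouse 11β-HSD1 were incubated with cortisone, a range of inhibitor concentrations and an NADPH regenerating system in sodium phosphate buffer at 37°C for 1 h. Cortisol in the supernatant was quantified by ELISA. Percent inhibition was fitted to a sigmoidal dose-response curve to give IC50.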

The nature of data set [4]: Clearance in rat at 1 mg/kg, iv. The class given is ADME, organism-based. The settings on record: in vivo.
Another data set has as its system Erythrocyte. In words: Genotoxicity in mouse erythrocytes by micronucleus test. The class given is toxicity, cell-based.
A short description of data set [5]: In-vivo inhibition of 11beta-HSD1 activity in C57BL/6 mouse liver assessed as reduction in cortisone to-cortisol conversion at 10 mg/kg, po measured after 6 hrs by ELISA. In kind it is functional. The settings on record: C57BL/6, Liver. A digest of the protocol: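 Male C57BL/6 mice dosed orally once at 3, 10 or 30 mg/kg in sterile water containing 0.5% methylcellulose and 1% Tween80, then sacrificed at 2 or 6 h. Liver and epididymal fat pads incubated ex vivo in culture medium containing cortisone. Cortisol formed was measured by ELISA and reported as % inhibition versus vehicle.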

The nature of data set [6]: Ratio of unbound Cmax in mouse plasma at 10 mg/kg, po measured after 2 hrs post dose to IC50 for human ERG expressed in CHO cells. In kind it is ADME, organism-based. To be noted: in vivo.
The subject of data set [7] is Mus musculus. As to the kind of experiment: Improvement in lipid profile in C57BL/6-Lep^ob (ob/ob) mouse assessed as LDL cholesterol level at 20 mg/kg, po dosed once daily for 25 days co-treated with 300 mg/kg. po QD for 25 days metformin (reference value: 30.3 +/- 0.8 mg/dl). The settings on record: time 25 day.
Data set [8] can be described thus: Toxicity in male dog during 4-week repeated once daily oral-dose toxicity study. More on the design: species or system Canis lupus familiaris. The settings on record: in vivo, time 4 weeks. In short, it runs like this: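 Dogs of both sexes were dosed orally once daily for 4 weeks at 25, 100 and 400 mg/kg. Toxicity was assessed and the NOAEL determined.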
Data set [9] can be described thus: Half life in dog at 0.5 mg/kg, iv. The class given is ADME, organism-based, Canis lupus familiaris. To be noted: in vivo.
Data set [10] can be described thus: Toxicity in female mouse during 4-week repeated once daily oral-dose toxicity study. To be noted: in vivo, time 4 weeks. In short, it runs like this:
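Mice of both sexes were dosed orally once daily for 4 weeks at 40, 100, 250 and 625 mg/kg. Toxicity was assessed and the NOAEL determined.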

A short description of data set [11]: Tmax in rat at 5 mg/kg, po. The class given is ADME, organism-based. To be noted: in vivo. A digest of the protocol:
(§2)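 Single-dose PK study. The iv dose was given in 10% hydroxypropyl-β-cyclodextrin and the oral dose in 0.5% methylcellulose/1% Tween80. Mouse and rat received 1 mg/kg iv and 5 mg/kg po. Dog received 0.5 mg/kg iv and 4 mg/kg po. CL, Vss, t1/2, AUC, Cmax, tmax and F were derived.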

Data set [12] can be described thus: Tmax in dog at 4 mg/kg, po. The class given is ADME, organism-based, Canis lupus familiaris. The settings on record: in vivo. In short, it runs like this:
as §2

The target of data set [13] is T1, Nuclear receptor subfamily 1 group I member 2 (Homo sapiens, UniProt O75469).
T1 sequence (O75469 whole entry): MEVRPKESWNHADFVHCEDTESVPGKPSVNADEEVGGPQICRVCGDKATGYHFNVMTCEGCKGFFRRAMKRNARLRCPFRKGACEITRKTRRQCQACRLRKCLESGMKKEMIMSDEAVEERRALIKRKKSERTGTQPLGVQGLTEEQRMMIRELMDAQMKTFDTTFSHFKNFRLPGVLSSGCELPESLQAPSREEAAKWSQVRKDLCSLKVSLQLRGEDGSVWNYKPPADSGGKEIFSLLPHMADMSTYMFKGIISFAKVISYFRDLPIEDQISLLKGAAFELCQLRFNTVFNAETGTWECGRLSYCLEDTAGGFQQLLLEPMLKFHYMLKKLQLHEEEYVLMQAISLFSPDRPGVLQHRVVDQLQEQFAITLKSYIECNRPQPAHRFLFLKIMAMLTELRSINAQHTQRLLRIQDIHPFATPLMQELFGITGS
As to the kind of experiment: Activation of PXR (unknown origin) at 10 uM relative to rifampicin. The class given is ADME.

Data set [14] in a line: Cmax in rat at 5 mg/kg, po. In kind it is ADME, organism-based. Also noted: route oral, dose 5 mg/kg. The settings on record: in vivo.
Data set [15] can be described thus: Protein binding in human plasma. In kind it is ADME, cell-free. To be noted: read-out: PPB.
Data set [16] is described as follows: Cmax in dog at 4 mg/kg, po. In kind it is ADME, organism-based, Canis lupus familiaris. More on the design: route oral, dose 4 mg/kg. The settings on record: in vivo.
Data set [17] in a line: AUC in rat at 1 mg/kg, iv. The class given is ADME, organism-based. More on the design: dose 1 mg/kg. To be noted: in vivo.
The nature of data set [18]: Genotoxicity in Salmonella typhimurium by reverse mutation assay. In kind it is toxicity. To be noted: salmonella enterica subsp. enterica serovar typhimurium.
Data set [19] in a line: Ratio of drug level in liver to plasma of mouse at 10 mg/kg, po measured after 2 hrs post dose. In kind it is ADME, organism-based. A digest of the protocol:
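C57BL/6 mice received a single oral dose of 10 mg/kg in 0.5% methylcellulose/1% Tween80. Animals were sacrificed 2 h post-dose. Compound was measured in brain, liver, adipose and plasma (nmol/g), and tissue/plasma ratios were calculated.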

Data set [20] addresses 11-beta-hydroxysteroid dehydrogenase 1 (Mus musculus, UniProt P50172). In words: Inhibition of mouse 11beta-HSD1 expressed in microsomes. More on the design: species or system Microsome. In short, it runs like this: as §1
Data set [21] relates to Mus musculus. In words: Improvement in lipid profile in C57BL/6-Lep^ob (ob/ob) mouse assessed as triglyceride level at 20 mg/kg, po dosed once daily for 25 days (reference value: 90.9 +/- 5.5 mg/dl). The settings on record: time 25 day. In kind it is functional.
Data set [22] can be described thus: In-vivo inhibition of 11beta-HSD1 activity in C57BL/6 mouse liver assessed as reduction in cortisone to-cortisol conversion at 10 mg/kg, po measured after 2 hrs by ELISA. The class given is functional. To be noted: C57BL/6, Liver.
Data set [23] in a line: Drug level in mouse adipose tissue at 10 mg/kg, po measured after 2 hrs post dose. The class given is ADME, organism-based. To be noted: in vivo. A digest of the protocol: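 C57BL/6 mice given a single oral 10 mg/kg dose in 0.5% methylcellulose plus 1% Tween80. Sacrifice at 2 h post-dose, with collection of brain, liver, adipose and plasma. Compound concentration expressed as nmol/g, along with tissue/plasma ratio.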

Each structure is given as a SMILES string. Some results are limits rather than exact numbers.

Chain of 11-beta-hydroxysteroid dehydrogenase 1 (Homo sapiens, UniProt P28845) (P28845 whole entry): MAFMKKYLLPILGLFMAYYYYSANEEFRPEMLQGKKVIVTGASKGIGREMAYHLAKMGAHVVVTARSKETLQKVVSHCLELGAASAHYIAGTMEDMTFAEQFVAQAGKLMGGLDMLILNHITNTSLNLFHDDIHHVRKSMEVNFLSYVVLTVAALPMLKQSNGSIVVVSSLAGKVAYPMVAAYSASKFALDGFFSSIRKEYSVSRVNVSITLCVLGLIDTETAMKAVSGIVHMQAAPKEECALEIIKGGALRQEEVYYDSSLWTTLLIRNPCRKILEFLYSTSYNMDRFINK
Chain of 11-beta-hydroxysteroid dehydrogenase 1 (Mus musculus, UniProt P50172) (P50172 whole entry): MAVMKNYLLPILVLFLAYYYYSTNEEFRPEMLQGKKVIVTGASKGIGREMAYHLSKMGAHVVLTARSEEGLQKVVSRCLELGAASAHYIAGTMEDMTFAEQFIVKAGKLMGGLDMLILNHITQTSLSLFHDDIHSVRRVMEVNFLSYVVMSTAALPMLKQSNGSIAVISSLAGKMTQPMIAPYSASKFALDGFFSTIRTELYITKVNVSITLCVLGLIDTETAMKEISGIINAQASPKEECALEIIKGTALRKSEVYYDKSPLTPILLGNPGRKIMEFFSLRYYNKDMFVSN

Turning to `C[C@@H]1CN(c2ccc(S(C)(=O)=O)cc2F)CCN1c1nccc(C(=O)NC2C3CC4CC2CC(O)(C4)C3)n1` (some centres undefined), the Ratio is above 50 in [1] and above 30 in [6]. Also, the Activity with Mus musculus [2] was 235 mg/dL; in the data set with Erythrocyte, “Non-Toxic”; in the data set on Mus musculus [7], 17.2 mg/dL; in data set [13], 0%; in data set [18], “Non-Toxic”; in the data set with Mus musculus [21], 83.4 mg/dL. For the same compound, the IC50 in data set [3] was found to be 2.9 nM; in data set [20] it was 1.6 nM. The clearance in data set [4] was 15.5 mL/min/kg. The inhibition in vivo at 10 mg/kg in data set [5] was determined as 87%; in data set [22] it was 86%. Further, the NOAEL at 672 h stood at 400 mg/kg in data set [8] and 625 mg/kg in data set [10]. The same compound showed a half-life in [9] of 4.7 h. For the same compound, the Tmax turned out to be 1.3 h in data set [11] and 2.1 h in data set [12]. Further, the Cmax in data set [14] amounted to 1020 ng/mL; in data set [16] it was 1120 ng/mL. For the same compound, the fraction unbound in [15] was found to be 0.01. Moreover, the AUC in data set [17] is 1120 ng·h/mL. Moreover, in data set [19], the Kp at 2 h amounted to 2.94. The compound further had a Drug uptake in [23] of 6.64 nmol/g.
